One data set deals with human OGG1 (Homo sapiens, UniProt O15527). The class given is biochemical. As to conditions: for inhibition of excision of 8-OH-Gua by OGG1 / inhibition of excision of FapyAde by OGG1: inhibitor 10 μmol/L, genomic DNA, GC-MS/MS; for inhibition at 10 µM: read-out: inhibition of excision of FapyGua by OGG1. Summed up: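 Test compound was dissolved in DMSO and added to the reaction mixture of human OGG1 with genomic DNA carrying multiple oxidatively-induced lesions. It was screened at 10 μmol/L, then tested from 0.05 to 10 μmol/L. Excised 8-OH-Gua, FapyGua and FapyAde were quantified by isotope-dilution GC-MS/MS. Controls were no enzyme, no inhibitor, and DMSO alone. Standard deviations were given; significance was set at p < 0.05.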
human OGG1, sequence (O15527 whole entry): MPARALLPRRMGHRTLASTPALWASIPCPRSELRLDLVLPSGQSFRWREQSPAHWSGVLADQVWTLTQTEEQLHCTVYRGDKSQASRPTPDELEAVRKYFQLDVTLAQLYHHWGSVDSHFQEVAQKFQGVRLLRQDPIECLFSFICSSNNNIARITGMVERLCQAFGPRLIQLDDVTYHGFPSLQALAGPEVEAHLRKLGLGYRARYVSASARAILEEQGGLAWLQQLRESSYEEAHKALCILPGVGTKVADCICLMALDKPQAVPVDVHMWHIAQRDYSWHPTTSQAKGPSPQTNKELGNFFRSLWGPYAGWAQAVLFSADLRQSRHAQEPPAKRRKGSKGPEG

The subject of a further data set is OGG1. As to conditions: read-out: IC50 OGG1, cited from earlier work.
A further data set has as its system MTH1. The following applies: read-out: IC50 MTH1; dual inhibitor; cited from earlier work.
A further data set deals with HEK293T and HeLa cells. As to conditions: cited from earlier work.
The subject of another data set is HeLa cells. The following applies: LC-MS/MS with isotope-dilution; cited from earlier work.
A further data set deals with Pseudomonas aeruginosa. As to conditions: mice infected with Pseudomonas aeruginosa; cited from earlier work.
Data set [1] has as its system other BER enzymes / other DNA glycosylases. As to conditions: cited from earlier work.
[2] abbreviates: highest concentration of 100 μmol/L.

The values that follow come from article PMC9199349 (ACS chemical biology, 2020).

As usually defined, the inhibition is the drop in the measured response relative to a control, in per cent. A word on the IC50: it is the point on the concentration scale where inhibition reaches its midpoint.

“Also recorded” adds a separate entry of the source. Where two headings read alike, the source gives them in different places.

For `Cc1cnc(N)nc1OCCNC(=O)c1cccc(-c2ccc(S(=O)(=O)Nc3ccc4c(c3)N(C(=O)C3CC3)CCC4)cc2)c1` [SU0383, N-(2-((2-Amino-5-methylpyrimidin-4-yl)oxy)ethyl)-4’-(N-(1-(cyclopropanecarbonyl)-1,2,3,4-tetrahydroquinolin-7-yl)sulfamoyl)-[1,1’-biphenyl]-3-carboxamide], at human OGG1, the “inhibition of excision of 8-OH-Gua by OGG1” value is listed as “significant inhibition”. The “inhibition of excision of FapyAde by OGG1” value at human OGG1 is recorded as “quite significant”. Further, on human OGG1, the inhibition at 10 µM was roughly 30%. For the same compound, the half-maximal inhibitory concentration (IC50) with OGG1 (dual inhibitor) is 490 nM; in the data set on MTH1 it was 34 nM. Also, the toxicity entry in the data set with HEK293T and HeLa cells (concentrations up to 10 μmol/L) was “little or no toxicity”; with HEK293T and HeLa cells (setting [2]), “moderate toxicity”.

Regarding `NC(=O)c1cccc(-c2ccc(S(=O)(=O)Nc3ccc4c(c3)N(C(=O)C3CC3)CCC4)cc2)c1` [SU0268, 4’-(N-(1-(cyclopropanecarbonyl)-1,2,3,4-tetrahydroquinolin-7-yl)sulfamoyl)-[1,1’-biphenyl]-3-carboxamide], on human OGG1, the “inhibition of excision of 8-OH-Gua by OGG1” value is “strongly inhibited”, the “inhibition of excision of FapyAde by OGG1” value is reported as “quite significant” and the inhibition at 10 µM is roughly 60%. The IC50 with OGG1 (fluorogenic assay of 8-OH-Gua excision) was 59 nM. The toxicity result with HEK293T and HeLa cells (concentrations up to 10 μmol/L) was “little or no toxicity”. Further, the toxicity result with HEK293T and HeLa cells (setting [2]) is listed as “moderate toxicity”. The “level of 8-OH-Gua in DNA” value with HeLa cells is listed as “increase the level of 8-OH-Gua in DNA”. In the data set with Pseudomonas aeruginosa, the “inflammation and mortality / survival” value is “reduced both inflammation and proinflammatory cytokines, and improved animal survival; also recorded: efficacy in reducing inflammation and mortality”. Further, in data set [1], the “selectivity for OGG1 over other BER enzymes” value is on record as “selective for inhibiting OGG1 over other BER enzymes”.
